In ChEMBL document CHEMBL1124174, “Substituted benzamides. 1. Potential nondopaminergic antagonists of chemotherapy-induced nausea and emesis” (J Med Chem, 1988):
“And” between values parts separate entries of the source, which are not always exact repeats. Identical values can stand only once. Values belong to the molecule of their own block, whether it stands above or below them.

Legend:
[1] = target: D(2) dopamine receptor (Canis lupus familiaris) (UniProt Q9GJU1); assay: In vivo antagonism activity against dopamine D2 receptor was measured as emesis in dog when administered subcutaneously; assay type: functional, organism-based
Chain of D(2) dopamine receptor (Canis lupus familiaris) (Q9GJU1 whole entry): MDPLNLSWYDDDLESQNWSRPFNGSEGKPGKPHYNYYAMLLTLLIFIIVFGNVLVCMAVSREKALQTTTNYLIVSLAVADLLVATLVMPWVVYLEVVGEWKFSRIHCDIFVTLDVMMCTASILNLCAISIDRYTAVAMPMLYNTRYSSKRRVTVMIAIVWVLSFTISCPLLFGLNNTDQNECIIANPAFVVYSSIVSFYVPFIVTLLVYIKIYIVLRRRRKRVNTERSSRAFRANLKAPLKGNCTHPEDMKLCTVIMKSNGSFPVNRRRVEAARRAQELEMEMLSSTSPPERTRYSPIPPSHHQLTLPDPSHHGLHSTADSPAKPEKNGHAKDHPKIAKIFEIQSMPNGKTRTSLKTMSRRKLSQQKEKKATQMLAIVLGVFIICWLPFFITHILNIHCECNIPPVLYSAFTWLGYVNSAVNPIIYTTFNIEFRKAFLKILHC

[2] = target: D(2) dopamine receptor (Rattus norvegicus) (UniProt P61169); assay: In vivo antagonism activity against D2 receptor was measured as stereotypy in rat when administered subcutaneously; assay type: functional, organism-based
Chain of D(2) dopamine receptor (Rattus norvegicus) (P61169 whole entry): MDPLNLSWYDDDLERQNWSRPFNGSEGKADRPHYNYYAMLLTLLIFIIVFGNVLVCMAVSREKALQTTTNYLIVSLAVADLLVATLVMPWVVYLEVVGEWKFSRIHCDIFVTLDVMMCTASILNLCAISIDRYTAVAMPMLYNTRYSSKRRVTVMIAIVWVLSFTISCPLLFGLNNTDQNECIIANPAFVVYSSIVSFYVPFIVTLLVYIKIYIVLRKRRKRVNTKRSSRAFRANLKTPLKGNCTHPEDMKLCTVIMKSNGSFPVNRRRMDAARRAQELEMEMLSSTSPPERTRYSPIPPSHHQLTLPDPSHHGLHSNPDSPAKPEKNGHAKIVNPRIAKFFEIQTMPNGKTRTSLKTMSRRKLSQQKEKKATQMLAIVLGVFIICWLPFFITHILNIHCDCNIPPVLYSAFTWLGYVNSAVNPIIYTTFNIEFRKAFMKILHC
In short: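 Male Long Evans rats (275 g) were dosed sc in dilute aqueous HCl (pH 4.5-5.5) 30 min before apomorphine (1 mg/kg sc).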

Canis familiaris [3] = assay: In vivo antagonism of cisplatin-induced emesis in dog measured as percentage protection for twice the dose of 3 mg/kg in 2 dogs; assay type: functional, Canis lupus familiaris
In short: (§1)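 Nonfasted mature male or female beagles were dosed sc twice, 30 min before and 120 min after cisplatin (3 mg/kg iv; 3 mg/mL in warm 0.9% saline, used immediately). Emesis was observed up to 5 h; events within 2 min counted as one episode. Results were given as mean emetic episodes and % protection versus a dynamic control (historical and concurrent saline means pooled). t test versus saline.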

Mustela putorius furo [4] = assay: In vivo antagonism of cisplatin-induced emesis in ferret measured as emetic episodes, twice the dose of 3 mg/kg and in 3 ferrets; assay type: functional
In short: (§2)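 Nonfasted castrated male Fitch ferrets (1–1.5 kg) had jugular catheters implanted ≥48 h earlier under anesthesia. Compounds or saline were given iv twice, 5 min before and 90 min after cisplatin (12 mg/kg iv; 12 mg/mL in warm 0.9% saline). Emesis was observed up to 4 h; events within 1 min counted as one episode. Results were given as mean emetic episodes and % protection versus a pooled historical/concurrent control. t test versus saline.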

Mustela putorius furo [5] = assay: In vivo antagonism of cisplatin-induced emesis in ferret measured as percentage protection for twice the dose of 3 mg/kg and in 3 ferrets; assay type: functional; in short: as §2
[6] = target: D(2) dopamine receptor (Rattus norvegicus) (UniProt P61169); assay: In vivo antagonistic activity against dopamine D2 receptor was measured as catalepsy in rat when administered subcutaneously; assay type: functional, organism-based
In short: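 Male Long Evans rats (275 g) received graded sc doses in dilute aqueous HCl (pH 4.5-5.5). They were observed 180 min for catalepsy, scored when the animal stayed stationary ≥15 s on a four-cork template.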

Canis familiaris [7] = assay: In vivo antagonism of cisplatin-induced emesis in dog measured as emetic episodes, twice the dose of 3 mg/kg in 2 dogs; assay type: functional, Canis lupus familiaris; in short: as §1
D(2) dopamine receptor = D(2) dopamine receptor (Rattus norvegicus, UniProt P61169); assay: In vitro antagonistic activity against Dopamine receptor D2 was evaluated for the inhibition of [3H]spiperone binding
Chain of D(2) dopamine receptor (P61169 whole entry): as above
In short: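 Rat striatal membranes were prepared by differential centrifugation in 50 mM Tris pH 7.4 at 4 °C. Membrane protein (10 mg) was incubated 15 min at 37 °C with 0.1 nM [3H]spiperone and varying competitor concentrations. Buffer: 50 mM Tris HCl pH 7.5, 0.1% ascorbic acid, pargyline, 120 mM NaCl, 5 mM KCl, 2 mM CaCl2, 1 mM MgCl2. (+)-Butaclamol defined nonspecific binding. Bound ligand was collected by filtration and scintillation counted. IC50 by log-logit regression.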

Canis familiaris [8] = assay: In vivo antagonism of cisplatin-induced emesis in dog measured as percentage protection for twice the dose of 0.3 mg/kg in 2 dogs; assay type: functional, Canis lupus familiaris; in short: as §1
Canis familiaris [9] = assay: in vivo antagonism of cisplatin-induced emesis in dog measured as emetic episodes, twice the dose of 0.3 mg/kg in 2 dogs; assay type: functional, Canis lupus familiaris
Canis familiaris [10] = assay: In vivo antagonism of cisplatin-induced emesis in dog measured as percentage protection for twice the dose of 1 mg/kg in 2 dogs; assay type: functional, Canis lupus familiaris; in short: as §1
Mustela putorius furo [11] = assay: In vivo antagonism of cisplatin-induced emesis in ferret measured as emetic episodes, twice the dose of 1 mg/kg and in 3 ferrets; assay type: functional; in short: as §2
Canis familiaris [12] = assay: Antagonism of cisplatin-induced emesis in dog measured as emetic episodes, twice the dose of 0.3 mg/kg in 2 dogs.(in vivo); assay type: functional, Canis lupus familiaris; in short: as §1
Canis familiaris [13] = assay: Antagonism of cisplatin-induced emesis in dog measured as emetic episodes, twice the dose of 1 mg/kg in 2 dogs.(in vivo); assay type: functional, Canis lupus familiaris; in short: as §1
Canis familiaris [14] = assay: (§3) In vivo antagonism of cisplatin-induced emesis in dog measured as emetic episodes, twice the dose of 0.2 mg/kg in 4 dogs; assay type: functional, Canis lupus familiaris; in short: as §1
Mustela putorius furo [15] = assay: In vivo antagonism of cisplatin-induced emesis in ferret measured as percentage protection for twice the dose of 0.8 mg/kg in 5 ferrets; assay type: functional; in short: as §2
Canis familiaris [16] = assay: Protection against cisplatin-induced emesis in dog measured as percentage protection for twice the dose of 0.2 mg/kg; assay type: functional, Canis lupus familiaris
Canis familiaris [17] = assay: […] cisplatin-induced emesis in dog was measured for as stereotypy when administered iv twice daily; assay type: functional; conditions: Canis lupus familiaris
Mustela putorius furo [18] = assay: In vivo antagonism of cisplatin-induced emesis in ferret measured as percentage protection for twice the dose of 0.2 mg/kg in 4 ferrets; assay type: functional; in short: as §2
Canis familiaris [19] = assay: as §3; assay type: functional, Canis lupus familiaris; in short: as §1; remark: listed apart in the source
Mustela putorius furo [20] = assay: antagonism of cisplatin-induced emesis in ferret measured when administered intravenously twice daily; conditions: iv
Canis familiaris [21] = assay: In vivo antagonism of cisplatin-induced emesis in dog measured as percentage protection for twice the dose of 0.2 mg/kg in 4 dogs; assay type: functional, Canis lupus familiaris; in short: as §1
Canis familiaris [22] = assay: (§4) In vivo antagonism of cisplatin-induced emesis in dog measured as emetic episodes, twice the dose of 2.5 mg/kg in 4 dogs; assay type: functional, Canis lupus familiaris; in short: as §1
Canis familiaris [23] = assay: as §4; assay type: functional, Canis lupus familiaris; in short: as §1; remark: listed apart in the source
Mustela putorius furo [24] = assay: In vivo antagonism of cisplatin-induced emesis in ferret measured as emetic episodes, twice the dose of 0.2 mg/kg in 4 ferrets; assay type: functional; in short: as §2
Canis familiaris [25] = assay: (§5) In vivo antagonism of cisplatin-induced emesis in dog measured as emetic episodes, twice the dose of 0.8 mg/kg in 3 dogs; assay type: functional, Canis lupus familiaris; in short: as §1
Canis familiaris [26] = assay: Protection against cisplatin-induced emesis in dog measured as percentage protection for twice the dose of 0.8 mg/kg and in 3 dogs(1 protected); assay type: functional, Canis lupus familiaris
Canis familiaris [27] = assay: In vivo antagonism of cisplatin-induced emesis in dog measured as percentage protection for twice the dose of 0.8 mg/kg in 3 dogs; assay type: functional, Canis lupus familiaris; in short: as §1
Mustela putorius furo [28] = assay: (§6) In vivo antagonism of cisplatin-induced emesis in ferret measured as percentage protection for twice the dose of 2.5 mg/kg in 5 ferrets; assay type: functional; in short: as §2
Mustela putorius furo [29] = assay: In vivo antagonism of cisplatin-induced emesis in ferret measured as emetic episodes, twice the dose of 2.5 mg/kg in 5 ferrets; assay type: functional; in short: as §2
Canis familiaris [30] = assay: as §5; assay type: functional, Canis lupus familiaris; in short: as §1; remark: listed apart in the source
Canis familiaris [31] = assay: In vivo antagonism of cisplatin-induced emesis in dog measured as percentage protection for twice the dose of 2.5 mg/kg in 4 dogs; assay type: functional, Canis lupus familiaris; in short: as §1
Mustela putorius furo [32] = assay: as §6; assay type: functional; in short: as §2; remark: listed apart in the source
Canis familiaris [33] = assay: Protection against cisplatin-induced emesis in dog measured as percentage protection for twice the dose of 2.5 mg/kg and in 4 dogs(2 protected); assay type: functional, Canis lupus familiaris
Mustela putorius furo [34] = assay: In vivo antagonism of cisplatin-induced emesis in ferret measured as emetic episodes, twice the dose of 0.8 mg/kg in 5 ferrets; assay type: functional; in short: as §2
Canis familiaris [35] = assay: In vivo antagonism of cisplatin-induced emesis in dog measured as emetic episodes, twice the dose of 3 mg/kg in 3 dogs; assay type: functional, Canis lupus familiaris; in short: as §1

Compound: CCN(CC)CCNC(=O)c1cc(Cl)c(N)cc1OCC(=O)Cc1ccccc1
ED50 [1]: > 3 mg/kg
ED50 [2]: > 40 mg/kg
Emetic episodes (Mustela putorius furo [4]): 0
Protection (Mustela putorius furo [5]): 100%
ED50 [6]: > 40 mg/kg
Protection (Canis familiaris [8]): 0%
Emetic episodes (Canis familiaris [9]): 13
IC50 (D(2) dopamine receptor): > 1 µM

Compound: CCN(CC)CCNC(=O)c1cc(Cl)c(N)cc1OC [METOCLOPRAMIDE]
ED50 [1]: 0.36 mg/kg
ED50 [2]: 4 mg/kg
Emetic episodes (Canis familiaris [14]): 5
Protection (Mustela putorius furo [15]): 73% and 66%
Protection (Canis familiaris [16]): 58%
ED50 (Canis familiaris [17]): 0.18 mg/kg
Protection (Mustela putorius furo [18]): 22% and 21%
Emetic episodes (Canis familiaris [19]): 5
ED50 [6]: 26 mg/kg
ED50 (Mustela putorius furo [20]): 0.53 mg/kg
Protection (Canis familiaris [21]): 58%
Emetic episodes (Canis familiaris [22]): 1
Emetic episodes (Canis familiaris [23]): 1
Emetic episodes (Mustela putorius furo [24]): 5.5
Emetic episodes (Canis familiaris [25]): 1
Protection (Canis familiaris [26]): 92%
Protection (Canis familiaris [27]): 92%
Protection (Mustela putorius furo [28]): 90%
Emetic episodes (Mustela putorius furo [29]): 0.6
Emetic episodes (Canis familiaris [30]): 1
Protection (Canis familiaris [31]): 92%
Protection (Mustela putorius furo [32]): 91%
Protection (Canis familiaris [33]): 92%
Emetic episodes (Mustela putorius furo [34]): 2.4

Compound: CCN(CC)CCNC(=O)c1cc(Cl)c(N)cc1OC(C)C#N (stereo unspecified)
ED50 [1]: > 3 mg/kg
ED50 [2]: > 40 mg/kg
Protection (Canis familiaris [3]): 80%
Emetic episodes (Mustela putorius furo [4]): 2.7
Protection (Mustela putorius furo [5]): 63%
ED50 [6]: > 40 mg/kg
Emetic episodes (Canis familiaris [7]): 2.5
IC50 (D(2) dopamine receptor): > 1 µM

Continued, in another order:

ED50 [2]: > 40 mg/kg
IC50 (D(2) dopamine receptor): > 1 µM
Compound: CCN(CC)CCNC(=O)c1cc(Cl)c(N)cc1OCC(=O)c1ccccc1
ED50 [1]: > 3 mg/kg
Protection (Canis familiaris [3]): 88%
Emetic episodes (Mustela putorius furo [4]): 0
Protection (Mustela putorius furo [5]): 100%
ED50 [6]: > 40 mg/kg
Emetic episodes (Canis familiaris [7]): 1.5

ED50 [2]: > 40 mg/kg
IC50 (D(2) dopamine receptor): > 1 µM
Compound: CCN(CC)CCNC(=O)c1cc(Cl)c(N)cc1OCCC(C)OC (stereo unspecified)
ED50 [1]: > 3 mg/kg
Protection (Canis familiaris [10]): 88%
Emetic episodes (Mustela putorius furo [4]): 1.3
Protection (Mustela putorius furo [5]): 82%
ED50 [6]: > 40 mg/kg
Protection (Canis familiaris [8]): 28%
Emetic episodes (Mustela putorius furo [11]): 4.3
Protection (Mustela putorius furo [11]): 42%
Emetic episodes (Canis familiaris [12]): 8.5
Emetic episodes (Canis familiaris [13]): 1.5

ED50 [2]: > 40 mg/kg
IC50 (D(2) dopamine receptor): > 1 µM
Compound: CCN(CC)CCNC(=O)c1cc(Cl)c(N)cc1OCC#N
Emetic episodes (Canis familiaris [35]): 4.7
ED50 [1]: > 3 mg/kg
Protection (Canis familiaris [3]): 63%
Emetic episodes (Mustela putorius furo [4]): 0.7
Protection (Mustela putorius furo [5]): 90%
ED50 [6]: > 40 mg/kg

ED50 [2]: > 40 mg/kg
IC50 (D(2) dopamine receptor): > 1 µM
Compound: CCN(CC)CCNC(=O)c1cc(Cl)c(N)cc1OCC1COC(C)(C)O1 (stereo unspecified)
ED50 [1]: > 3 mg/kg
Protection (Canis familiaris [3]): 68%
Emetic episodes (Mustela putorius furo [4]): 2
Protection (Mustela putorius furo [5]): 72%
ED50 [6]: > 40 mg/kg
Emetic episodes (Canis familiaris [7]): 4
